Measurements from ChEMBL document CHEMBL4219037, “Modified biphenyl Hsp90 C-terminal inhibitors for the treatment of cancer” (Bioorg Med Chem Lett, 2017).
The source made the active and inactive calls. The calls are words filed in the database; no cut-off is given here.

Key:
MCF7 = assay: Antiproliferative activity against human MCF7 cells after 72 hrs by MTS assay; assay type: functional, cell-based; conditions: MCF7, 72 h
Procedure, shortened: (§1)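 Cells kept in Advanced DMEM/F12 at 37 °C, 5% CO2, humidified. Seeded at 3000 cells/well, left 24 h, then given compound or vehicle in DMSO (1% DMSO final) at varying concentrations for 72 h. Viable cells read by MTS/PMS proliferation kit. Vehicle wells set to 100% proliferation. IC50 as mean ± SD of at least three separate experiments run in triplicate.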

SK-BR-3 = assay: Antiproliferative activity against human SKBR3 cells after 72 hrs by MTS assay; assay type: functional, cell-based; conditions: SK-BR-3, 72 h; procedure, shortened: as §1
[1] = Antiproliferative activity against human LNCaP-LN3 cells after 72 hrs by MTS assay; assay type: functional, cell-based; conditions: LNCaP-LN3, 72 h; procedure, shortened: as §1
[2] = Antiproliferative activity against human PC3MM2 cells after 72 hrs by MTS assay; assay type: functional, cell-based; conditions: PC3MM2, 72 h; procedure, shortened: as §1
[3] = target: T1, Heat shock protein HSP90 (Homo sapiens) (UniProt P07900+P08238); assay: Inhibition of C-terminal HSP90 in human MCF7 cells assessed as degradation of cyclin D1 at 4.49 to 44.95 uM after 24 hrs by Western blot analysis relative to control; assay type: cell-based
[4] = target: T1, Heat shock protein HSP90 (Homo sapiens); assay: Inhibition of C-terminal HSP90 in human MCF7 cells assessed as degradation of HER2 at 4.49 to 44.95 uM after 24 hrs by Western blot analysis relative to control; assay type: cell-based
[5] = target: T1, Heat shock protein HSP90 (Homo sapiens); assay: Inhibition of C-terminal HSP90 in human MCF7 cells assessed as degradation of cRAF at 4.49 to 44.95 uM after 24 hrs by Western blot analysis relative to control; assay type: cell-based
[6] = target: T1, Heat shock protein HSP90 (Homo sapiens); assay: Inhibition of […] HSP90 in human MCF7 cells assessed as reduction in HSP90 expression at 4.49 to 44.95 uM after 24 hrs by Western blot analysis relative to control; assay type: cell-based
[7] = target: T1, Heat shock protein HSP90 (Homo sapiens); assay: Inhibition of C-terminal HSP90 in human MCF7 cells assessed as degradation of cyclin D1 at 2.945 to 29.45 uM after 24 hrs by Western blot analysis relative to control; assay type: cell-based
[8] = target: T1, Heat shock protein HSP90 (Homo sapiens); assay: Inhibition of C-terminal HSP90 in human MCF7 cells assessed as degradation of cRAF at 2.945 to 29.45 uM after 24 hrs by Western blot analysis relative to control; assay type: cell-based
[9] = target: T1, Heat shock protein HSP90 (Homo sapiens); assay: Inhibition of C-terminal HSP90 in human MCF7 cells assessed as degradation of HER2 at 2.945 to 29.45 uM after 24 hrs by Western blot analysis relative to control; assay type: cell-based
[10] = target: T1, Heat shock protein HSP90 (Homo sapiens); assay: Inhibition of […] HSP90 in human MCF7 cells assessed as reduction in HSP90 expression at 2.945 to 29.45 uM after 24 hrs by Western blot analysis relative to control; assay type: cell-based

CC(C)=CCc1cc(C(=O)NCCc2cc(C)c(OC3CCN(C)CC3)cc2-c2cccc(F)c2)ccc1O
IC50 (MCF7): 35.6 µM | IC50 (SK-BR-3): 15.2 µM | IC50 [1]: > 100 µM | IC50 [2]: > 100 µM

COc1cc(OC2CCN(C)CC2)cc(-c2cccc(F)c2)c1CCNC(=O)c1ccc(O)c(CC=C(C)C)c1
IC50 (MCF7): 7.86 µM | IC50 (SK-BR-3): 8.16 µM | IC50 [1]: > 100 µM | IC50 [2]: 1.84 µM

COc1cccc(-c2cc(C(=O)NCCc3ccc(OC4CCN(C)CC4)c(N)c3-c3cccc(F)c3)ccc2OC)c1
IC50 (MCF7): 11.3 µM | IC50 (SK-BR-3): 15.3 µM | IC50 [1]: 22.4 µM | IC50 [2]: 18.9 µM

COc1cccc(-c2cc(C(=O)NCCc3cc(C)c(O[C@@H]4OC(C)(C)[C@H](OC)[C@@H](O)[C@H]4O)cc3-c3cccc(F)c3)ccc2OC)c1
IC50 (MCF7): > 50 µM | IC50 (SK-BR-3): 43.9 µM | IC50 [1]: > 100 µM | IC50 [2]: > 100 µM

CO[C@@H]1[C@@H](O)[C@@H](O)[C@H](Oc2ccc(CCNC(C)=O)c(-c3cccc(F)c3)c2)OC1(C)C [CEMDOMESPIB]
IC50 (MCF7): > 500 µM | IC50 (SK-BR-3): > 500 µM | IC50 [1]: > 500 µM | IC50 [2]: > 500 µM

CC(C)=CCc1cc(C(=O)NCCc2ccc(OC3CCN(C)CC3)c(O)c2-c2cccc(F)c2)ccc1O
IC50 (MCF7): 1.45 µM | IC50 (SK-BR-3): 3.25 µM | IC50 [1]: 23.1 µM | IC50 [2]: 42.3 µM

COc1cccc(-c2cc(C(=O)NCCc3ccc(O[C@@H]4OC(C)(C)[C@H](OC)[C@@H](O)[C@H]4O)c(C)c3-c3cccc(F)c3)ccc2OC)c1
IC50 (MCF7): 8.99 µM | IC50 (SK-BR-3): 43.5 µM | IC50 [1]: 25.1 µM | IC50 [2]: > 50 µM | inhibition [3]: Active | inhibition [4]: Active | inhibition [5]: Active | inhibition [6]: inactive

COc1cccc(-c2cc(C(=O)NCCc3c(OC)cc(OC4CCN(C)CC4)cc3-c3cccc(F)c3)ccc2OC)c1
IC50 (MCF7): 8.71 µM | IC50 (SK-BR-3): 5.72 µM | IC50 [1]: > 100 µM | IC50 [2]: 32.1 µM

COc1cccc(-c2cc(C(=O)NCCc3cc(C)c(OC4CCN(C)CC4)cc3-c3cccc(F)c3)ccc2OC)c1
IC50 (MCF7): 9.14 µM | IC50 (SK-BR-3): 7.81 µM | IC50 [1]: 20.8 µM | IC50 [2]: 13.9 µM

CC(C)=CCc1cc(C(=O)NCCc2c(O)cc(OC3CCN(C)CC3)cc2-c2cccc(F)c2)ccc1O
IC50 (MCF7): 5.89 µM | IC50 (SK-BR-3): 7.59 µM | IC50 [1]: 22.8 µM | IC50 [2]: 1.32 µM | inhibition [7]: Active | inhibition [8]: Active | inhibition [9]: Active | inhibition [10]: inactive

COc1cccc(-c2cc(C(=O)NCCc3c(O)cc(OC4CCN(C)CC4)cc3-c3cccc(F)c3)ccc2OC)c1
IC50 (MCF7): 12.2 µM | IC50 (SK-BR-3): 15.7 µM | IC50 [1]: 44.8 µM | IC50 [2]: > 50 µM

COc1cccc(-c2cc(C(=O)NCCc3c(OC)cc(O[C@@H]4OC(C)(C)[C@H](OC)[C@@H](O)[C@H]4O)cc3-c3cccc(F)c3)ccc2OC)c1
IC50 (MCF7): 44.7 µM | IC50 (SK-BR-3): 49.4 µM | IC50 [1]: 8.09 µM | IC50 [2]: 10.6 µM

COc1cccc(-c2cc(C(=O)NCCc3ccc(O[C@@H]4OC(C)(C)[C@H](OC)[C@@H](O)[C@H]4O)cc3-c3cccc(F)c3)ccc2OC)c1
IC50 (MCF7): > 50 µM | IC50 (SK-BR-3): > 50 µM | IC50 [1]: 15.9 µM | IC50 [2]: > 50 µM

COc1cccc(-c2cc(C(=O)NCCc3ccc(OC4CCN(C)CC4)c(C)c3-c3cccc(F)c3)ccc2OC)c1
IC50 (MCF7): 17.8 µM | IC50 (SK-BR-3): 21.3 µM | IC50 [1]: > 50 µM | IC50 [2]: > 50 µM

COc1cccc(-c2cc(C(=O)NCCc3ccc(OC4CCN(C)CC4)cc3-c3cccc(F)c3)ccc2OC)c1
IC50 (MCF7): 15.4 µM | IC50 (SK-BR-3): 23.7 µM | IC50 [1]: 22.5 µM | IC50 [2]: 5.49 µM

COc1cccc(-c2cc(C(=O)NCCc3ccc(OC4CCN(C)CC4)c(O)c3-c3cccc(F)c3)ccc2OC)c1
IC50 (MCF7): 11.3 µM | IC50 (SK-BR-3): 9.29 µM | IC50 [1]: 22.4 µM | IC50 [2]: 8.61 µM

COc1cccc(-c2cc(C(=O)NCCc3c(O)cc(O[C@@H]4OC(C)(C)[C@H](OC)[C@@H](O)[C@H]4O)cc3-c3cccc(F)c3)ccc2OC)c1
IC50 (MCF7): 23.8 µM | IC50 (SK-BR-3): 23.5 µM | IC50 [1]: > 50 µM | IC50 [2]: > 50 µM
